Measured values from ChEMBL document CHEMBL5046304, “Novel Pyridazin-3(2H)-one-Based Guanidine Derivatives as Potential DNA Minor Groove Binders with Anticancer Activity” (ACS Med Chem Lett, 2022).
pIC50: −log10 of the molar value.

Assays:
Salmon testes DNA = experiment: Binding affinity to salmon sperm DNA assessed as thermal stability by measuring change in melting temperature at 15 uM at pH 7 by spectrophotometric analysis; format: nucleic-acid assay; conditions: Salmo salar
MCF7 = experiment: Cytotoxicity against human MCF7 cells assessed as reduction in cell viability at 100 uM after 96 hrs by MTT assay; format: functional
In short: (§1)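 Percentage inhibition of cell viability; values are means of three experiments.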

A2780 [1] = experiment: Cytotoxicity against human A2780 cells assessed as reduction in cell viability at 100 uM after 96 hrs by MTT assay; format: functional; in short: as §1
NCI-H460 = experiment: Cytotoxicity against human NCI-H460 cells assessed as reduction in cell viability at 100 uM after […] by MTT assay; format: functional; in short: as §1
A2780 [2] = experiment: Cytotoxicity against human A2780 cells assessed as reduction in cell viability measured after 96 hrs by MTT assay; format: functional, cell-based; conditions: A2780, 96 h

Row | ΔTm (Salmon testes DNA) [°C] | Structure (SMILES) | inhibition at 100 µM (MCF7) [%] | inhibition at 100 µM (A2780 [1]) [%] | inhibition at 100 µM (NCI-H460) [%] | pIC50 (A2780 [2])
1 | 1.4 | N=C(N)NCc1ccc(Cn2nc(CNC(=N)N)ccc2=O)cc1 |  |  |  | 
2 |  | Cn1nc(CNC(=N)N)ccc1=O | 20 | 11 | 4 | 
3 |  | COCc1ccc(Cn2nccc(CNC(=N)N)c2=O)cc1 |  | 38 | 1 | 
4 |  | Cn1ncc(CNC(=N)N)cc1=O | 2 | 24 | 13 | 
5 |  | Cc1cc(=O)n(Cc2ccccc2)nc1CNC(=N)N | 18 | 23 | 2 | 
6 |  | N=C(N)NCc1ccnn(Cc2ccccc2)c1=O | 46 | 41 | 15 | 
7 | 1.2 | N=C(N)NCc1ccc(Cn2ncc(CNC(=N)N)cc2=O)cc1 | 23 | 33 | 35 | 
8 |  | N=C(N)NCc1cnn(Cc2ccccc2)c(=O)c1 | 13 | 40 | 1 | 
9 | 1.1 | N=C(N)NCc1ccc(Cn2nccc(CNC(=N)N)c2=O)cc1 |  |  |  | 
10 |  | Cc1cc(=O)n(Cc2ccc(CCl)cc2)nc1CNC(=N)N | 25 | 54 | 7 | < 4.00
11 |  | Cc1cc(=O)n(Cc2ccc(CF)cc2)nc1CNC(=N)N | 13 | 34 | 5 | 
12 | 1.2 | Cc1cc(=O)n(Cc2ccc(CNC(=N)N)cc2)nc1CNC(=N)N | 22 | 59 | 34 | 4.68
13 |  | Cn1nccc(CNC(=N)N)c1=O | 1 | 18 | 1 | 
14 |  | Cc1cc(=O)n(C)nc1CNC(=N)N | 12 | 20 | 2 | 
